Data: publication PMC3018326 (Proteins, 2010)

molecular target: T1, TcFPPS (Trypanosoma cruzi, UniProt Q95WL3); assay: isothermal titration calorimetry, two-sequential-site fit; assay type: binding
T1 sequence (Q95WL3 1-362): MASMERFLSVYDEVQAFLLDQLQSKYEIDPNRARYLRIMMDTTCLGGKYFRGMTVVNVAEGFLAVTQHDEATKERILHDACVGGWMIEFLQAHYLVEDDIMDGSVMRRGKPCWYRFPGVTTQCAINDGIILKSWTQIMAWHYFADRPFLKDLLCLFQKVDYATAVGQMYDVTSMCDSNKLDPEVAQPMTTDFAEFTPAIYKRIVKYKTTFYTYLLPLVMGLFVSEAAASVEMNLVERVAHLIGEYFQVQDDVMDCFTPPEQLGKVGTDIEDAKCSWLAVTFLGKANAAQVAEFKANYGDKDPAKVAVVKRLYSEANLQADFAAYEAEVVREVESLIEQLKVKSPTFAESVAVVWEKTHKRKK
Outline: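 TcFPPS carried an N-terminal His-tag, was expressed in E. coli BL21(DE3), and was purified by Ni-affinity and gel filtration. Protein at 22.5 μM was dialyzed into 20 mM HEPES pH 7.5, 1 M NaCl, 2 mM MgCl2, 2 mM TCEP. Test compound at 250 μM in the same buffer was injected (10 μL) every 300 s at 26°C. Dilution heats were subtracted and the first injection excluded. Isotherms were fitted to a two-sequential-site model.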

Row | Compound | Kd [nM]
1 | O=P(O)(O)C(O)(Cc1cccnc1)P(=O)(O)O [Ris, risedronate] | 66.7
2 | O=P(O)(O)C(O)(Cn1ccnc1)P(=O)(O)O [91B, zoledronate] | 28.6
3 | O=P(O)(O)C(O)(Cc1cnc2ccccn12)P(=O)(O)O [261A, minodronate] | 10.9
